Converted amounts (≈) assume the structure as drawn. Some results are limits rather than exact numbers.

In series [1] the target is T1, Mucosa-associated lymphoid tissue lymphoma translocation protein 1 (Homo sapiens, UniProt Q9UDY8).
T1 sequence (Q9UDY8 whole entry): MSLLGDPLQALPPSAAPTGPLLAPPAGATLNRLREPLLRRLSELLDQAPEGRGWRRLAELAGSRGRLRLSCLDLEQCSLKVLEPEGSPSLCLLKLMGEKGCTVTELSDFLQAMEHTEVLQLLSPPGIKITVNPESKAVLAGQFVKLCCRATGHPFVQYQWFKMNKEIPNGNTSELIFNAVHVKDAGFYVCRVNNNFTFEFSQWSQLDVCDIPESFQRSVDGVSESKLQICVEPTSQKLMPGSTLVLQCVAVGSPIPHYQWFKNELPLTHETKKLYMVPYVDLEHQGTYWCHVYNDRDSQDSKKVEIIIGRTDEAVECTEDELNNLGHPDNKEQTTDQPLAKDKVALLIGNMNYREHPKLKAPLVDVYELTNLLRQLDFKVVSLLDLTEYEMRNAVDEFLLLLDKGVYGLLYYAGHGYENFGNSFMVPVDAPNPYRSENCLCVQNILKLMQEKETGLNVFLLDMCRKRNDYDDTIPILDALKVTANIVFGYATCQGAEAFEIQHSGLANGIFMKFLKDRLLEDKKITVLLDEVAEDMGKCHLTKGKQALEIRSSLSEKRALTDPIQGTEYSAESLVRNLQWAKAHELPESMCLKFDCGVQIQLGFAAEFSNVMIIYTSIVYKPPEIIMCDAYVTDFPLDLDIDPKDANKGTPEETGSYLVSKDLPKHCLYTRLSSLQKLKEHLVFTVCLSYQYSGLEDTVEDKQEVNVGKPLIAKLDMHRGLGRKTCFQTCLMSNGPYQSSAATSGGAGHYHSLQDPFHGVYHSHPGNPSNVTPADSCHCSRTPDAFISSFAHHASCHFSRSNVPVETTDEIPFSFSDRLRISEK
In words: Inhibition of human MALT1 assessed as cleavage of substrate using fluorescent labeled Ac-LRSR-Rh110 peptide as substrate incubated for 30 mins followed by substrate addition and measured after 3 to 4 hrs by FRET assay. The method in brief:
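Fluorogenic MALT1 cleavage assay with the tetrapeptide LRSR carrying rhodamine 110 and a non-fluorescent quencher; signal read as FRET. Horseradish peroxidase and resazurin redox counter-assays used to exclude artefacts. Values are the mean of at least three independent measurements, with standard deviation.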

For another series, the target named is Cytochrome P450 2C9 (Homo sapiens, UniProt P11712). In words: Inhibition of CYP2C9 (unknown origin). Format: ADME.
A short description of series [2]: Oral bioavailability in Wistar Han rat at 0.9 mg/kg. The series is classed as ADME, organism-based. The conditions noted are these: in vivo.
Series [3] addresses Voltage-gated inwardly rectifying potassium channel KCNH2 (Homo sapiens, UniProt Q12809). As to the kind of experiment: Inhibition of human ERG. The series is classed as toxicity.
Series [4] can be described thus: Half life in Wistar Han rat at 0.9 mg/kg, po or 0.5 mg/kg, iv. The series is classed as ADME, organism-based. The conditions noted are these: in vivo.
The target in a further series is T2, Cytochrome P450 1A2 (Homo sapiens, UniProt P05177).
T2 sequence (P05177 whole entry): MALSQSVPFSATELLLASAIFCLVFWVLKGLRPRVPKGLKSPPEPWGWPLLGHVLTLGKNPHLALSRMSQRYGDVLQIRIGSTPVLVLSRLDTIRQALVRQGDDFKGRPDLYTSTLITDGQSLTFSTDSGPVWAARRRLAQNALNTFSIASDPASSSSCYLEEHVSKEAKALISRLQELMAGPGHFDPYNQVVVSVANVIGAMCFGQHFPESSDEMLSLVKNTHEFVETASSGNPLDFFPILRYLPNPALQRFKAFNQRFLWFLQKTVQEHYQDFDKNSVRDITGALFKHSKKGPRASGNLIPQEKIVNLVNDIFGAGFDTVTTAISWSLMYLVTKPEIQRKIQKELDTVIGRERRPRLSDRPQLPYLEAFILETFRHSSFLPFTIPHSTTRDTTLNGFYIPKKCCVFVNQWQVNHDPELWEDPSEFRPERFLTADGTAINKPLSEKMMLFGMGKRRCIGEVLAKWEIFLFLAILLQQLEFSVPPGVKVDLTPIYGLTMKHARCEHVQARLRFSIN
In words: Inhibition of CYP1A2 (unknown origin). The series is classed as ADME.

The nature of series [5]: Solubility of compound in PBS at pH 7.4 incubated for 20 to 24 hrs under shaking condition by LC-MS analysis. The series is classed as physicochemical. The conditions noted are these: time 20-24 hrs. Summed up: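 Dried-DMSO solubility: 10 mM DMSO stock dried down, residue resolubilized in 0.1 M phosphate buffer, pH 7.4.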
A further series deals with Cytochrome P450 2D6 (Homo sapiens, UniProt P10635). As to the kind of experiment: Inhibition of CYP2D6 (unknown origin). Format: ADME.
In series [6] the target is T1, Mucosa-associated lymphoid tissue lymphoma translocation protein 1. As to the kind of experiment: Inhibition of human MALT1 in human MCF7 cells assessed as MALT1 mediated cleavage of human A20 in cytosol by fluorescence microscopy. The series is classed as subcellular. Summed up:
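Cellular MALT1 activity in MCF7 cells, read as inhibition of MALT1-mediated cleavage of human A20.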

Series [7] in a line: AUC in Wistar Han rat at 0.9 mg/kg, po or 0.5 mg/kg, iv. Set-up: dose 0.9 mg/kg, route po. The series is classed as ADME, organism-based. The conditions noted are these: in vivo.
The next series addresses Cytochrome P450 3A4 (Homo sapiens, UniProt P08684). As to the kind of experiment: Inhibition of CYP3A4 (unknown origin). Format: ADME.
The next series has as its target Cytochrome P450 2C19 (Homo sapiens, UniProt P33261). In words: Inhibition of CYP2C19 (unknown origin). The series is classed as ADME.
A short description of series [8]: Volume of distribution at steady state in Wistar Han rat at 0.9 mg/kg, po or 0.5 mg/kg, iv. Format: ADME, organism-based. The conditions noted are these: in vivo.
Series [9] can be described thus: Lipophilicity, log D of compound at 7.4 by LC-MS analysis. Format: physicochemical. The following applies: pH 7.4. Summed up:
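ChromlogD at pH 7.4: retention time on an LCMS system with an aqueous mobile phase, converted to lipophilicity with a calibration curve.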

The nature of series [10]: Passive permeability of compound across apical to basolateral in human Caco2 cells at 10 uM and measured upto 120 mins by LC-MS/MS analysis. The series is classed as ADME, cell-based. The conditions noted are these: Caco-2. Summed up:
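Apical-to-basolateral passive permeability across Caco-2 monolayers, run in the presence of inhibitors of the efflux transporters P-gp, BCRP and MRP2.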
A general note: Caco-2 cells form a polarised layer with tight junctions and transporters.

Series [11] in a line: Metabolic stability in human liver microsomes assessed as intrinsic clearance by LC-MS/MS analysis. Format: ADME, Microsome. The following applies: read-out: CLH. The method in brief:
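Human liver microsomes, compound incubated; intrinsic clearance from disappearance of the parent compound over time.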
(Liver microsomes are a subcellular fraction often used to study metabolism.)

Chain of Cytochrome P450 2C9 (P11712 whole entry): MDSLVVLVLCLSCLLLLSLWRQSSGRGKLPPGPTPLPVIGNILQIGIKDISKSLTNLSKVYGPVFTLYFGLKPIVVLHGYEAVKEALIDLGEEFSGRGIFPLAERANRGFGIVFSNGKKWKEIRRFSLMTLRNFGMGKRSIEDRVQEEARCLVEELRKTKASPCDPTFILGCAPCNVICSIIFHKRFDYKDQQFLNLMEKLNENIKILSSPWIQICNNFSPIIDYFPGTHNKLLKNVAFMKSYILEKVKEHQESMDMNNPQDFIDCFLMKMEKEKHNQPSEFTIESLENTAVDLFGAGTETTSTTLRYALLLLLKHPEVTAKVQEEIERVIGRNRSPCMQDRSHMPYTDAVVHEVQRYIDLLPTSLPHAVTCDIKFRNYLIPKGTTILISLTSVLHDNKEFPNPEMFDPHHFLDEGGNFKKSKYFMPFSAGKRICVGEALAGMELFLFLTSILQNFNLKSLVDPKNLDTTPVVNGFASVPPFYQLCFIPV
Chain of Voltage-gated inwardly rectifying potassium channel KCNH2 (Q12809 whole entry): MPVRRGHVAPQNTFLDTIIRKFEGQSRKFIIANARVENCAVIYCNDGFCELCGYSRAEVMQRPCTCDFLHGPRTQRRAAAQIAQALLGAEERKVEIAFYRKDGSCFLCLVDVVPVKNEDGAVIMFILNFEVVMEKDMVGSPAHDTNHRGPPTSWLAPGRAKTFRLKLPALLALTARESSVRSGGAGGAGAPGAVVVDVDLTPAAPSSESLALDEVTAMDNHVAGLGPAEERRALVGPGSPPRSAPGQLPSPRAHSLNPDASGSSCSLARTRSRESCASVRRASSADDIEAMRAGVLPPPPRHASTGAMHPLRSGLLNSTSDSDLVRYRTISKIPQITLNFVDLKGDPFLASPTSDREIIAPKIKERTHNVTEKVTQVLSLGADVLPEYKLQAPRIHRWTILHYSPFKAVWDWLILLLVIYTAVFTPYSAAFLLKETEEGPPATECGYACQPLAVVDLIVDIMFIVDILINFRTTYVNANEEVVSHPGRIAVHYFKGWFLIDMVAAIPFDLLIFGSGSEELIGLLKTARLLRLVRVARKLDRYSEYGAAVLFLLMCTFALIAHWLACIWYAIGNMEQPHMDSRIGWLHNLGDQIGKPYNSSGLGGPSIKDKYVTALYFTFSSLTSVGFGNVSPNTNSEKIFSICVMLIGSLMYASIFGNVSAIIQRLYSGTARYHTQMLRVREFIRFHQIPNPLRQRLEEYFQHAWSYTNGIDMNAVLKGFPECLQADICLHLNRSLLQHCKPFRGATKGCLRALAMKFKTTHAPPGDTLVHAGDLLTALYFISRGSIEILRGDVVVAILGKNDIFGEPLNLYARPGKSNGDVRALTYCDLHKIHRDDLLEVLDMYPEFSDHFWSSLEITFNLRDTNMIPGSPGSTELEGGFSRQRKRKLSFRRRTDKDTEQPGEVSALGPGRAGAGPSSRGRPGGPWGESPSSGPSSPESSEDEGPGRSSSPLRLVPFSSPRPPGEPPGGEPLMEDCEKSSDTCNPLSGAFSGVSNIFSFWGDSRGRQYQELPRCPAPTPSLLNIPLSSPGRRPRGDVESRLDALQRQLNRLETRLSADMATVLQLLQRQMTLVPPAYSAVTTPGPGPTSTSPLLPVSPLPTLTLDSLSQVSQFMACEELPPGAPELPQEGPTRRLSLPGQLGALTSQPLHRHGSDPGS
Chain of Cytochrome P450 3A4 (P08684 whole entry): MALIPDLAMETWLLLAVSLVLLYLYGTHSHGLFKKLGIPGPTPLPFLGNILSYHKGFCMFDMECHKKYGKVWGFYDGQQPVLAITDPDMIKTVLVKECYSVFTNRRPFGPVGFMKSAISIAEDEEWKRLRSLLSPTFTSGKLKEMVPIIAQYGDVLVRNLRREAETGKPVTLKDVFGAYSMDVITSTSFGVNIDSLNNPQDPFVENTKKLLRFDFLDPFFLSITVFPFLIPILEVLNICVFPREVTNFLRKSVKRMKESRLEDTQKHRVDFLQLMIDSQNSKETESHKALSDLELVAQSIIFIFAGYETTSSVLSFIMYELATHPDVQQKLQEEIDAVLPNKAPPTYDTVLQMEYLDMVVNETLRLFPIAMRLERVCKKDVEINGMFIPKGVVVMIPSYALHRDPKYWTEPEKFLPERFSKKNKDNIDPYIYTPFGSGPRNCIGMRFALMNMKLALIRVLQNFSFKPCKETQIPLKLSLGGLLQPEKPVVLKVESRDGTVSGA
Chain of Cytochrome P450 2C19 (P33261 whole entry): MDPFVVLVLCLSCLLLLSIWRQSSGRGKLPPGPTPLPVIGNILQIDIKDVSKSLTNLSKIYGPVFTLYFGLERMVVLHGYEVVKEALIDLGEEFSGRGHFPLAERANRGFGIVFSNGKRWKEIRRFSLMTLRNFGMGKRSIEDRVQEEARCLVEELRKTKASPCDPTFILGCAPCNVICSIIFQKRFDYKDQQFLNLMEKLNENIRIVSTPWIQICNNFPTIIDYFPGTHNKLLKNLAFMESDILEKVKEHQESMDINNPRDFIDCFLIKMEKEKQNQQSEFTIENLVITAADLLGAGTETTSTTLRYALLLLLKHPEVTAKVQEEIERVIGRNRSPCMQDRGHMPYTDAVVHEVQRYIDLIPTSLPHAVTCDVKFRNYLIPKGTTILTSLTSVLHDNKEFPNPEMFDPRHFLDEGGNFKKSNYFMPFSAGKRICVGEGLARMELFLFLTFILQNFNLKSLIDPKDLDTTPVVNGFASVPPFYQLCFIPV
Chain of Cytochrome P450 2D6 (P10635 whole entry): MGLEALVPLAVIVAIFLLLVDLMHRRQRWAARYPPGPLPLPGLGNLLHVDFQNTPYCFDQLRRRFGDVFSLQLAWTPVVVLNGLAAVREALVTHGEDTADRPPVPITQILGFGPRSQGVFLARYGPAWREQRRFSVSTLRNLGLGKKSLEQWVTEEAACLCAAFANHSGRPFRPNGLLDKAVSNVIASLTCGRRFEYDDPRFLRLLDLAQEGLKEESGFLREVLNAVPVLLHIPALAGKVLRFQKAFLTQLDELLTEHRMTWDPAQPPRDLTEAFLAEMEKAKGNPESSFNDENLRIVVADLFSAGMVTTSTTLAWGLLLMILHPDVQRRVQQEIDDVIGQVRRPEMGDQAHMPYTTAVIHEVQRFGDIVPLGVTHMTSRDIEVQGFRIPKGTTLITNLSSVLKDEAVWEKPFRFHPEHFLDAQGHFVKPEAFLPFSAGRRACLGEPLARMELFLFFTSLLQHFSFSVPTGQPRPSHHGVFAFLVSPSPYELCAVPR

As for `FC(F)(F)c1nccc(N[C@H]2CC[C@@H](Nc3ccc4nnc(Cl)n4n3)CC2)n1`, the IC50 in series [1] was 0.3 µM; at Cytochrome P450 2C9 it was 10 µM; in [3], 24 µM; on Cytochrome P450 1A2 it was over 30 µM; on Cytochrome P450 2D6 it was over 30 µM; in [6] it was 3.2 µM. Further, the IC50 on Cytochrome P450 3A4 worked out at 18 µM; against Cytochrome P450 2C19 it was 14 µM. In series [2], the bioavailability stood at 72%. The half-life in series [4] was 4 h. In addition, the concentration in solution in series [5] (solubility) came to 19 µM (≈ 7.84 µg/mL). The compound also yielded an AUC in [7] of 3.21 µM·h. In series [8], this compound yielded a Vdss of 2.2 L/kg. This compound also had a logD in series [9] of 3.1. In series [10], this compound yielded a Papp A→B at 2 h, 10 µM of 44 ×10⁻⁶ cm/s. Besides, the microsomal CLint in series [11] was under 3 µL/min/mg.

As usually defined, the IC50 is the midpoint of a concentration-inhibition curve. One may read the bioavailability as the share of a dose that reaches the circulation, judged against a reference dose that is usually intravenous. A low value points to little systemic uptake. What is called half-life is how long it takes for the measured level to halve. For orientation: solubility means how much of the substance goes into solution per volume. Higher therefore signals much dissolved substance. One may read the AUC as concentration integrated over time. Higher therefore signals more exposure. By logD is commonly meant the decadic logarithm of the distribution of all forms, ionised or not, between an organic phase and buffer at a given pH. In general, Papp A→B refers to how fast a substance crosses the layer from the apical side.
